Experimental data published in PubChem BioAssay.
Calls of active or inactive are those of the source.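 How the source made its calls: active means current rise at least 3 SD above the untreated control mean in each of two repeat wells; inactive means the rest.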

target: Potassium voltage-gated channel subfamily KQT member 1 (Homo sapiens) (UniProt P51787); experiment: KCNQ1 activators by electrophysiology – IonWorks patch clamp, KCNQ1-CHO cells, orthogonal assay for KCNQ1 potentiator project, confirmation (AID 493184); conditions: automated patch clamp current, at 10 µM
Sequence (P51787 whole entry, looked up): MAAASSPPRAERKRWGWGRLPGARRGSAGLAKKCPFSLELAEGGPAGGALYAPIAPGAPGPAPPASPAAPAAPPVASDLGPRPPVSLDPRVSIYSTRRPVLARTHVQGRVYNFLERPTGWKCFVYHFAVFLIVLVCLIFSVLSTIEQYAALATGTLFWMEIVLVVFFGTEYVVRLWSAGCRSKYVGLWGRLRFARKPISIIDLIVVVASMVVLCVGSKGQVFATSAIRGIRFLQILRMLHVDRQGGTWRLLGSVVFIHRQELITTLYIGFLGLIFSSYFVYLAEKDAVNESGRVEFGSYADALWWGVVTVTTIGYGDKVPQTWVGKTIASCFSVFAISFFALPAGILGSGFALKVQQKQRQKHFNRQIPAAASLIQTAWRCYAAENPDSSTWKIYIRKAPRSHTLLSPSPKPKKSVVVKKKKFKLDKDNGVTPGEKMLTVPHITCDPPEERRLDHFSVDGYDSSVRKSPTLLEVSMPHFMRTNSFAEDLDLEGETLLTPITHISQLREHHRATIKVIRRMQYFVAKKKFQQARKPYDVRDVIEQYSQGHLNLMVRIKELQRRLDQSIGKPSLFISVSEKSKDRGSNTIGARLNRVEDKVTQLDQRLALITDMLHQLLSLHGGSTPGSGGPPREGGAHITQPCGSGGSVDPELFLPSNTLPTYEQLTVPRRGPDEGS
Procedure, shortened: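 Read-out: Percent current increase versus pre-compound level | Assay system: CHO cells carrying KCNQ1 | Measured by: Automated perforated-patch electrophysiology | Medium: External bath solution at pH 7.4 | Dosing: One dose, 10 µM final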

outcome, inactive:
Oc1c(N=NC(=S)Nc2ccccc2F)c2ccccc2n1Cc1cccc(Cl)c1, COC(=O)[C@H](C)NC(=O)Nc1cc(Cl)ccc1C, Cc1ccc(-n2c(-c3ccc(Cl)cc3)n[nH]c2=S)c(C)c1, Cc1ccc(C)c(NC(=S)NNC(=O)c2csc(C(C)C)c2)c1, CC(CNC(=O)COc1ccccc1)OC(=O)Nc1ccc(Cl)c(Cl)c1 (stereo not drawn), COc1ccc(/C=C(\NC(=O)c2cccs2)C(=O)N2CCOCC2)cc1OC, CNCCC=C1c2ccccc2CCc2ccccc21, O=C(Nc1cccc(-c2nnc(-c3ccco3)o2)c1)c1ccccc1, O=C(N1CCOCC1)N1CCC(n2nnc3ccccc32)CC1, CCOC(=O)c1sc(NC(=O)c2ccccc2C(=O)O)c(C(=O)OCC)c1C, CC(=O)c1ccc(NC(=S)NC(=O)c2c(Cl)c(C)nn2C)cc1, O=C(NNc1c2ccccc2nc2ccccc12)c1ccccc1Cl, COc1ccc(O)c(C(=O)c2cnn(-c3ccc(Cl)cc3)c2)c1, COC(=O)c1cc(-c2cc(OC)ccc2OC)nc2c1c(=O)n(C)c(=O)n2Cc1ccccc1, CCOC(=O)C1CCN(C(=O)COC(=O)c2cc(-c3cccs3)nn2-c2ccccc2)CC1, CC1CN(C(=O)C2CC(=O)N(c3ccc(Cl)cc3)C2)CC(C)O1 (stereo not drawn), CCOC(=O)CS(=O)(=O)c1nc(-c2ccc(F)cc2)cc(C(F)(F)F)n1, CN(C(=S)NC(=O)c1ccc(F)cc1)C1CCCCC1
